Reference: ChEMBL document CHEMBL2380224, “Fragment-based ligand design of novel potent inhibitors of tankyrases” (J Med Chem, 2013)

Key:
[1] = species on record: Homo sapiens; test: Selectivity ratio of IC50 for PARP2 (unknown origin) to IC50 for TNKS2 PARP domain (947 to 1162) (unknown origin)
[2] = target: T1, Protein mono-ADP-ribosyltransferase PARP3 (Homo sapiens, UniProt Q9Y6F1); test: Inhibition of PARP3 (unknown origin)
T1 sequence (Q9Y6F1 whole entry): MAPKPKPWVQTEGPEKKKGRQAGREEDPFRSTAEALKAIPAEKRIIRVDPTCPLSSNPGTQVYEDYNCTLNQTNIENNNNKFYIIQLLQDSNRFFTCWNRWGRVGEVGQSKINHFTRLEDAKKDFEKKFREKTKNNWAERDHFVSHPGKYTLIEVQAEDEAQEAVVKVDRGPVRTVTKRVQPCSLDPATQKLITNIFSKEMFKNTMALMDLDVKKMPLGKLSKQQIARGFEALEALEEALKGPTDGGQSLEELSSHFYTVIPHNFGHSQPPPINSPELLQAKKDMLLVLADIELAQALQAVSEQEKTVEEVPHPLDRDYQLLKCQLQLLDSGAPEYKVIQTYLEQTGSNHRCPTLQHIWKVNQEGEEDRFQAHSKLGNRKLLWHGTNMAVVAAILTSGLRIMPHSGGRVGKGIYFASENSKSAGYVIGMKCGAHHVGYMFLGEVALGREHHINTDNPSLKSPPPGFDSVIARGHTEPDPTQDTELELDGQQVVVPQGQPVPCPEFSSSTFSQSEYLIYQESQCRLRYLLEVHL

[3] = target: Poly [ADP-ribose] polymerase 1 (Homo sapiens, UniProt P09874); test: Inhibition of PARP1 (unknown origin)
[4] = target: T2, Protein mono-ADP-ribosyltransferase TIPARP (Homo sapiens) (UniProt Q7Z3E1); test: Inhibition of PARP7 (unknown origin) at 10 uM relative to control
T2 sequence (whole entry): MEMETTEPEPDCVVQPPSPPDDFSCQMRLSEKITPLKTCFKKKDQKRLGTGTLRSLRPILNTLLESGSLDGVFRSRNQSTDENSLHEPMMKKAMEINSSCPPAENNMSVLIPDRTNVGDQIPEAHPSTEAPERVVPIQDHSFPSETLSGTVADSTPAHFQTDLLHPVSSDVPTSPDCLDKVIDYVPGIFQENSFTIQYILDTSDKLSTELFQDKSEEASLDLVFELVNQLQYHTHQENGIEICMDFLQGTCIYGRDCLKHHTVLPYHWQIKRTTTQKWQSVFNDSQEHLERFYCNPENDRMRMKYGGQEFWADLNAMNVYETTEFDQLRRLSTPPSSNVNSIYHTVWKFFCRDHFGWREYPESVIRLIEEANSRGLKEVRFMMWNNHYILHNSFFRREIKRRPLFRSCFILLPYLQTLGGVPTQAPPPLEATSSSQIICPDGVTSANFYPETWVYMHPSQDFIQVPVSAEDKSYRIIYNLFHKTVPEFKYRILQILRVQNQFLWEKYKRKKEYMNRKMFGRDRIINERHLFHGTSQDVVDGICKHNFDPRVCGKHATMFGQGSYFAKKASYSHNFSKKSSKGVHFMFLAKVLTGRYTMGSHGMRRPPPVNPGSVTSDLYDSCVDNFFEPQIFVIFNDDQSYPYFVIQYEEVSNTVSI

[5] = target: T3, Poly [ADP-ribose] polymerase tankyrase-2 (Homo sapiens) (UniProt Q9H2K2); test: Binding affinity to TNKS2 PARP domain (947 to 1162) (unknown origin) expressed in Escherichia coli BL21(DE3) assessed as thermal stabilization at 125 uM by differential scanning flourimetric analysis
T3 sequence (whole entry): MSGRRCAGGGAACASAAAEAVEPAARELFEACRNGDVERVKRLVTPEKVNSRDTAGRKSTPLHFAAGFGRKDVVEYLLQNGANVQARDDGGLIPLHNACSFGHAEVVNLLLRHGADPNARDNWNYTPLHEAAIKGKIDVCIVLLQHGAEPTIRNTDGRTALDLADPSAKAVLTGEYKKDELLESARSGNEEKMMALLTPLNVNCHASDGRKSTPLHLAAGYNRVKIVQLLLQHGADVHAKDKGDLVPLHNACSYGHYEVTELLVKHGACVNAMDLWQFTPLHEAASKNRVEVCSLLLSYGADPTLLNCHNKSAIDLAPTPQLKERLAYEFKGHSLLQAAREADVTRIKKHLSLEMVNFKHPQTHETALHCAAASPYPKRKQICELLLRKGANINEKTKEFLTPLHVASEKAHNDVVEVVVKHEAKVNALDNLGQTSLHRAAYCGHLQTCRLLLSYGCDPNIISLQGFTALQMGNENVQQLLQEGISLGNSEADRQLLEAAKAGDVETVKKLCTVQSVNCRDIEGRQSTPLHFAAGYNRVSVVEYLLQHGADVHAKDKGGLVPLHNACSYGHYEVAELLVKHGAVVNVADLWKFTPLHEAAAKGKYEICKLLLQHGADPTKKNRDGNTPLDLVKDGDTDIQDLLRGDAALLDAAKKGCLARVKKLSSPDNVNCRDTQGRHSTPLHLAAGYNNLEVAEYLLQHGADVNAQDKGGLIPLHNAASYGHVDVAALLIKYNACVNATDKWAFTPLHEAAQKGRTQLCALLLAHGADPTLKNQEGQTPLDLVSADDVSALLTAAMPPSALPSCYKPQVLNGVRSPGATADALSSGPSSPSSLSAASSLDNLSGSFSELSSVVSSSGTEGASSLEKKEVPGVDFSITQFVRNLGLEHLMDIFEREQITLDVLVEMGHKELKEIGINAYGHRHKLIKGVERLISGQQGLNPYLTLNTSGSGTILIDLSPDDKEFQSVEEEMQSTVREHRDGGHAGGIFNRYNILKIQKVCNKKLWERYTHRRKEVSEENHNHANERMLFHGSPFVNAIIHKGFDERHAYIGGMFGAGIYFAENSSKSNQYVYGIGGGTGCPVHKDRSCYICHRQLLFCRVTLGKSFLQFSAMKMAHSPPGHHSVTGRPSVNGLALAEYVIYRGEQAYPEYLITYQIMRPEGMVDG
Method in brief: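 DSF dose−response. TNKS2 at 0.2 mg/mL with SYPRO Orange (5×). Compounds were serially diluted in 100% DMSO at 50× the assay concentration. Chymotrypsin (1/100 TNKS2 mass equivalents) was added to the protein–dye mix just before the run. Scanned 25−80 °C at about 2 °C/min, ex 490/em 575 nm, and Tm shift was taken against the DMSO control.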

[6] = species on record: Homo sapiens; test: Selectivity ratio of IC50 for PARP6 (unknown origin) to IC50 for TNKS2 PARP domain (947 to 1162) (unknown origin)

Poly [ADP-ribose] polymerase 1, sequence (P09874 whole entry): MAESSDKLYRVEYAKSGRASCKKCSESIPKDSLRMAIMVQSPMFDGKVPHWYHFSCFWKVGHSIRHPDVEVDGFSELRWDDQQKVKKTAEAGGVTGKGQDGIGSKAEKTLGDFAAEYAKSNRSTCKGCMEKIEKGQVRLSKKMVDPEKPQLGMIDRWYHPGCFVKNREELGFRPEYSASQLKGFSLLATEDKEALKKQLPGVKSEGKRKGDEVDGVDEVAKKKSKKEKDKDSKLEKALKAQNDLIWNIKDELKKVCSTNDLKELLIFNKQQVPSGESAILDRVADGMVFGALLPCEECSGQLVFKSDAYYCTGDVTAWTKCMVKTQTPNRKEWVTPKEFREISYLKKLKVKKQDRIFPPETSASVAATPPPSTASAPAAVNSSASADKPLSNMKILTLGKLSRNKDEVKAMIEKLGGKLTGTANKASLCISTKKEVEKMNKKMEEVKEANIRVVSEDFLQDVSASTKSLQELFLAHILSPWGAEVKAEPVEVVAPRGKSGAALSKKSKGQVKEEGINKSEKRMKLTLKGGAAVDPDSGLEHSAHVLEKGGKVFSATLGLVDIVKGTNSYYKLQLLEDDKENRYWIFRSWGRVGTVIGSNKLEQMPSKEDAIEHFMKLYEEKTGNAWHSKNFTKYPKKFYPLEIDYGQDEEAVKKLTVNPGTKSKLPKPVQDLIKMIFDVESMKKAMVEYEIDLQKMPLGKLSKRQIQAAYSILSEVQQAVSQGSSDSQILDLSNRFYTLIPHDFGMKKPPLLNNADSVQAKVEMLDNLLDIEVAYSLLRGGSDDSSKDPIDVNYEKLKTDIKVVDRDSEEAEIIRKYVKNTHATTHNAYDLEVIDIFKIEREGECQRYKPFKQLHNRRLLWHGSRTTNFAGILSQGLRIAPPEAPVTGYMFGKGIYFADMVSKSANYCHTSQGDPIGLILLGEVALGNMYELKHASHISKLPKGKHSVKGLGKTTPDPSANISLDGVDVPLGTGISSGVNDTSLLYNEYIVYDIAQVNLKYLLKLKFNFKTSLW

Cc1cc(=O)[nH]c2cc(-c3ccccc3F)ccc12
Ratio IC50 [1]: > 100
IC50 [2]: > 10 µM
IC50 [3]: > 10 µM
inhibition [4]: 37%
ΔTm [5]: 5.1 °C
Ratio IC50 [6]: > 100
